The values that follow come from article PMC4650901 (Scientific Reports, 2014).

Assay [1] relates to HepG2 cells. Description: Cell cycle analysis by flow cytometry. Type of assay: cell-based, human. Conditions: HepG2, 24 h. Put shortly:
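Treatments: A-375 cells with test compound at 0, 1, 3, 5 μM; HepG2 cells untreated, 2-DG 20 mM, test compound 4 μM, or 20 mM + 4 μM; all 24 h. 1 × 10^6 cells washed twice in PBS and fixed overnight in 70% ice-cold ethanol. Stained 30 min at 4°C in the dark with 1% Triton X-100, 0.01% RNase, 0.05% PI. Flow cytometry, three experiments.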
A general note: In flow cytometry, cells or beads pass a laser one at a time.

Assay [2] deals with HepG2 cells. Description: Annexin V-FITC/PI double staining, HepG2. Type of assay: cell-based, human. Particulars: HepG2, 24 h, single drug 2-DG (Fig. 5b: 40 mM). Summed up: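 HepG2 cells exposed 24 h to test compound, 2-DG, or both. 3 × 10^5 cells harvested, PBS-washed twice, stained with Annexin V-FITC and PI for 15 min in the dark, then analysed by flow cytometry. Quadrants: Annexin V−/PI− healthy, V+/PI− early apoptotic, V+/PI+ late apoptotic/necrotic, V−/PI+ necrotic. Three experiments.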

The test system of assay [3] is HepG2 cells. Description: Lactate production assay. Type of assay: cell-based, human. Particulars: HepG2, 24 h; UA-4 2, 4 and 6 μM. Summed up:
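HepG2 cells (3 × 10^5/well) treated 24 h with 2-DG (0, 10, 20, 40 mM), test compound (0, 2, 4, 6 μM) or combinations (10 + 2, 20 + 4, 40 + 6). Lactate in culture supernatant measured by kit at OD 530 nm and normalised to cell number. Medium background subtracted; means ± SD of triplicate wells.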

Assay [4] deals with caspase-8. Description: Caspase-8 activity assay in HepG2 lysates. Format: cell-based, human. Conditions: HepG2, 24 h; 2-DG 10, 20 mM; UA-4 2, 4 μM; 10 + 2, 20 + 4. Put shortly:
(§1)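 Lysates were prepared from HepG2 cells treated 24 h with 2-DG (0, 10, 20 mM), test compound (0, 2, 4 μM) or combinations (10 + 2, 20 + 4). Lysates were incubated 4 h at 37°C with pNA substrate: Ac-DEVD-pNA (caspase-3), Ac-IETD-pNA (caspase-8) or Ac-LEHD-pNA (caspase-9). Absorbance at 405 nm, normalised to protein concentration.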

Assay [5] has as its system hexokinase (HK). Description: Hexokinase activity assay in HepG2 cells. Format: cell-based, human. Particulars: HepG2, 24 h.
The test system of assay [6] is HepG2 cells. Description: MTT assay for cell viability/proliferation, HepG2. Conditions: Homo sapiens, HepG2, 24 h; for IC80: read-out: IC80 of glycolysis inhibitors; for IC50: read-out: IC50 HepG2. Type of assay: cell-based. For orientation: Tetrazolium assays rely on reduction of a dye to a coloured formazan, in cell work by metabolically active cells.
The subject of assay [7] is HepG2 cells. Description: Intracellular ATP, luciferase-luciferin assay. Type of assay: cell-based, human. Particulars: HepG2, 24 h of treatment (method: 12-h incubation). Put shortly:
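HepG2 cells seeded at 3 × 10^5/well and grown 24 h. Then incubated 12 h with 2-DG (0, 10, 20, 40 mM), test compound (0, 2, 4, 6 μM) or combinations (10 + 2, 20 + 4, 40 + 6). Cells PBS-washed, lysed on ice, and ATP read by luciferase–luciferin luminescence. Values normalised to protein and expressed as % of control mean.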

Assay [8] has as its system caspase-9. Description: Caspase-9 activity assay in HepG2 lysates. Type of assay: cell-based, human. Conditions: HepG2, 24 h; 2-DG 10, 20 mM; UA-4 2, 4 μM; 10 + 2, 20 + 4. Summed up: as §1
The test system of assay [9] is caspase-3. Description: Caspase-3 activity assay in HepG2 lysates. Type of assay: cell-based, human. Conditions: HepG2, 24 h; 2-DG 10, 20 mM; UA-4 2, 4 μM; 10 + 2, 20 + 4. Put shortly: as §1
The test system of assay [10] is AGS cells. Description: MTT assay for cell viability/proliferation, AGS. Type of assay: cell-based. Particulars: Homo sapiens, 24 h, read-out: IC50 AGS. Summed up:
(§2)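 Cells grown in RPMI 1640 with 10% heat-inactivated FBS and penicillin/streptomycin at 37°C, 5% CO2. Plated at 1 × 10^4/well overnight, then treated 24 h with graded test compound (DMSO stock diluted in medium, 0.1% DMSO final; vehicle control 0.1% DMSO). MTT added 4 h in phenol-red-free, serum-free medium; formazan dissolved in DMSO; A492. IC50 = concentration giving 50% growth inhibition; ≥3 repeats.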

In assay [11] the test system is HeLa cells. Description: MTT assay for cell viability/proliferation, HeLa. Particulars: Homo sapiens, 24 h, read-out: IC50 HeLa. Format: cell-based. Summed up: as §2
For assay [12], the system named is HELF cells. Description: MTT assay, normal counterpart cell line HELF. Format: cell-based. Conditions: Homo sapiens, 24 h, read-out: IC50 HELF. Summed up:
as §2

The test system of assay [13] is A-375 cells. Description: MTT assay for cell viability/proliferation, A-375. Format: cell-based. Conditions: Homo sapiens, A-375, 24 h, read-out: IC50 A-375. Put shortly:
as §2

Assay [14] has as its system four cancer cell lines (HepG2, AGS, A-375, HeLa). Description: MTT assay, range over four cancer cell lines. Particulars: Homo sapiens, read-out: IC50 to suppress cell proliferation. Type of assay: cell-based. Put shortly: as §2

With `O=CC[C@@H](O)[C@H](O)[C@H](O)CO` [Compound 2-DG, 2-Deoxy-D-glucose], in [1], the “cell cycle arrest (in words)” value was “cell cycle arrest in G2/M”. Besides, in [2], the apoptosis is 13.7%. Moreover, the “lactate production (in words)” value in [3] is given as “decreased lactate production”. In addition, the “activity of caspase-8” value in assay [4] was “dose-dependently increased”. The “total hexokinase (HK) activity (in words)” value in [5] is “reduce the activity of hexokinase”. The IC80 in [6] amounted to 50000 µM. Also, the “intracellular ATP concentration (in words)” value in [7] is recorded as “slightly decreased”. Also, the “activity of caspase-9” value in assay [8] is given as “dose-dependently increased”. Further, the “activity of caspase-3” value in assay [9] is reported as “dose-dependently increased”.
As to `N[C@@H](CS)C(=O)O` [L-Cys, L-cysteine], the IC80 in assay [6] amounted to 15000 µM.
As for `c1ccc([C@H]2CN3CCSC3=N2)cc1` [LM, levamisole], the IC80 in [6] came to 2500 µM.
For the compound `CC(=O)O[C@H]1C(=O)[C@@]2(C)[C@H]([C@H](OC(=O)c3ccccc3)[C@]3(O)C[C@H](OC(=O)[C@H](O)[C@@H](NC(=O)c4ccccc4)c4ccccc4)C(C)=C1C3(C)C)[C@]1(OC(C)=O)CO[C@@H]1C[C@@H]2O` [Paclitaxel], the IC50 in assay [10] turned out to be 9.24 ± 0.13 µM; in assay [11], 6.62 ± 0.21 µM; in assay [6], 10.32 ± 0.02 µM; in assay [12], 7.17 ± 0.08 µM; in [13] it was 8.56 ± 0.07 µM.
On to `C[C@H]1[C@H](C)CC[C@]2(C(=O)O)CC[C@]3(C)C(=CC[C@@H]4[C@@]5(C)CC[C@H](O)C(C)(C)[C@@H]5CC[C@]43C)[C@H]12` [UA, 3β-hydroxy-urs-12-en-28-oic acid], for which the IC50 in [10] is 43.2 ± 2.13 µM; in assay [11], 33.1 ± 0.63 µM; in [6], 68.8 ± 3.71 µM; in assay [12] it was 21.3 ± 1.76 µM; in assay [14], 33.1 to 68.8 µM; in [13], 57.6 ± 3.21 µM.

As a reminder, the IC80 is the concentration at which the effect reaches the 80% level.
